PMC3865530 (Current pharmaceutical design, 2012)

Columns and labels:
Type in all cases: binding
AATT duplex sequence = assay: UV-thermal melting with AT-rich hairpin duplex DNA; details: ligand:DNA ratio 2:1; 80 mM KCl; Tm of free AATT 69 °C
(CG)4 duplex sequence = assay: UV-thermal melting with GC-rich hairpin duplex DNA; details: ligand:DNA ratio 2:1; 80 mM KCl; Tm of free (CG)4 63 °C
Method in brief: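 Duplex melted in 10 mM K₂HPO₄, 80 mM KCl, 3 mM EDTA, pH 7.3, at 2–3 µM single-strand, in 1 cm quartz cuvettes. Ligand was titrated from stock to compound:DNA ratios up to 4:1. Absorbance at 260 nm was followed while heating at 0.5 °C/min. ΔTm was taken at 2:1, reproducible within ±1 °C.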

[1] = system: Tel24 human telomeric quadruplex DNA; assay: UV-thermal melting with telomeric quadruplex DNA; details: ligand:DNA ratio 4:1; 80 mM KCl; Tm of free Tel24 67 °C

Row | Structure (SMILES) | ∆Tm of AATT duplex (AATT duplex sequence) | ∆Tm of (CG)4 duplex ((CG)4 duplex sequence) | ∆Tm of Tel24 quadruplex [1]
1 | COS(=O)(=O)[O-].Cc1cc2c3c([n+](C)c4ccc(F)cc4c3c1)-c1cc(F)ccc1N2C [RHPS4, 3,11-difluoro-6,8,13-trimethyl-8H-quino[4,3,2-kl] acridinium methosulfate] | very little affinity | very little affinity | very similar melting values as DB832
2 | Cn1cc(NC(=O)c2cc(NC(=O)c3cc(NC=O)cn3C)cn2C)cc1C(=O)NCCC(=N)N [Distamycin] | strong binder |  | did not show any significant increase
